Consider 20 sequences from the EternaBench riboswitch data.

For the data set, the system named is MS2 coat protein. In words: apparent Kd, MS2 coat protein; higher = weaker binding; RNA-MaP array; FMN 200 µM where present. In outline: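 Two titrations, one without ligand and one with constant ligand, were run with SNAP-549-labelled MS2 coat protein from 0.7 or 1.5 nM, doubling to 3 µM. The targets were designs transcribed by stalled E. coli RNA polymerase on Illumina sequencing-chip clusters, in 100 mM Tris-HCl pH 7.5, 80 mM KCl, 4 mM MgCl2, BSA, DTT, yeast tRNA and Tween-20. The apparent Kd is the median of filtered per-cluster binding-curve fits, with green signal normalised to red-channel RNA signal and control-cluster median Fmax.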

[1] abbreviates: designed as: ON switch for flavin mononucleotide, no ligand.
[2] abbreviates: ligand present: flavin mononucleotide, designed as: ON switch for flavin mononucleotide.
[3] abbreviates: designed as: OFF switch for flavin mononucleotide, no ligand.
[4] abbreviates: ligand present: flavin mononucleotide, designed as: OFF switch for flavin mononucleotide.

Consider “GAAUAUUCGUUGUACAUGAGGAUCACCCAUGUGACUUUACAUGAGGAUAUGGAUUCUAAUUGGAUCCAGAAGGCAUGAAUAUUC”, for which the “apparent Kd” value came out at 171 nM under setting [1] and 35 nM under setting [2].

On to “AUCGUGCAGCUUUGCUGUACGCGUACAUGAGGAUCACCCAUGUAGGAUAUGGUAGGCUUUGCUUACUAGAAGGAUAGUGUGAUC”, for which the “apparent Kd” value reads like this: under setting [3], 106 nM; under setting [4], 33.2 nM.

As to “CUGGGAUCAGUAGGAUAUGCCGGACAUGAGGAUCACCCAUGUAAGGCGUGCUUCCCUCGCGUGCGGCAGAAGGGCUGCAUCACA”, the “apparent Kd” value is, setting by setting: under setting [3], 32.7 nM; under setting [4], 35.4 nM.

Consider “UUCCUCAUAACAUGAGGAUCACCCAUGUAUUAUUUGAUAACUGAGGAUAUACUUUUAAUGUUUAUGUAGAAGGCAGAUACAGUU”, for which the “apparent Kd” value reads like this: under setting [3], 89.4 nM; under setting [4], 138 nM.

Turning to “GGGAAGUUAGGAUAUGCUGCUCGUCACUUGCGUGAUGAGUAGCAGAAGGGACAUGAGGAUCACCCAUGUAAAGA”, the “apparent Kd” value under setting [3] is 41.6 nM and the “apparent Kd” value under setting [4] worked out at 26.2 nM.

As for “UGUCAGAUGGUAGGAUAUCCAUAUCGCGUGUCCCUUUCCUAACAUGAGGAUCACCCAUGUCGGUGGGAGAAGGGCCGUAUGGUG”, the “apparent Kd” value was determined as 13.2 nM under setting [3] and 12.1 nM under setting [4].

For “GUAAUGUGAGGAUAUGGUAAAGAUAAGAUGAUGAAAGAACUCCAGAAGGCACAUGAGGAUCACCCAUGUAGAUG”, the “apparent Kd” value under setting [3] worked out at 26.7 nM and the “apparent Kd” value under setting [4] is 107 nM.

Turning to “AAGUCACAUGAGGAUCACCCAUGUCGUAAACGAUGAGGAUAUAGGAACGAAAGAAAAAAACUAGAAGGUAUAACAA”, the “apparent Kd” value reads like this: under setting [1], 52.2 nM; under setting [2], 52 nM.

Regarding “CGUAAGCAAGGAUAUACAUGAGGAUCACCCAUGUAGCUUUGCUUCGUGGGCACAACAUGUAGAAGGUGCGAAAA”, the “apparent Kd” value under setting [3] was 15.3 nM and the “apparent Kd” value under setting [4] was found to be 13.3 nM.

Take “GGAGCGAGCACAGGAUAUAAGCUAACGGUUAGUUUAGAAGGGUGGGAUCAGACAUGAGGAUCACCCAUGUGUGUUUUUGCUCCA”: the “apparent Kd” value was found to be 128 nM under setting [1] and 314 nM under setting [2].

For the sequence “GAAUAUUCGUUGUACAUGAGGAUCACCCAUGUGACUUGACAUGAGGAUAUGGAUUCUAAUUGGAUCCAGAAGGCAUGAAUAUUC”, the “apparent Kd” value worked out at 122 nM under setting [1] and 31.5 nM under setting [2].

Regarding “AGUUGGCGAGGAUAUACAUGAGGAUCACCCAUGUGAGAGAAAAAAAGGAGAAAAAAAAGUAGAAGGCGCUGACA”, the “apparent Kd” value under setting [3] came to 37.5 nM and the “apparent Kd” value under setting [4] stood at 120 nM.

As for “UAGGUACAUGAGGAUCACCCAUGUGGGUCGGUCACAGGAUAUCGCCGUGGGCCCAGGCGGCGAGAAGGGUGCCGGU”, the “apparent Kd” value is, setting by setting: under setting [1], 277 nM; under setting [2], 34.8 nM.

As for “CAGCGAUAGCUGAACAAUCUAUCUGAGGAUAUUCAUGAUAAACAUGAGGAUCACCCAUGUAAUUGGGAGAAGGCAGAUAGAUUG”, the “apparent Kd” value runs as follows: under setting [1], 441 nM; under setting [2], 19.3 nM.

As for “GAUAGGACAGAGAAGGACAUAGCUAGAGAUACUAGCAUAUGAACCUCUACAUGAGGAUCACCCAUGUAGGAUAUCUGUCCUAUC”, the “apparent Kd” value reads like this: under setting [3], 6.07 nM; under setting [4], 6.21 nM.

As to “GGAAAUCAUGUAGGAUAUGCAUGGCGAAGCUACGCAGAAGGACAUGAGGAUCACCCAUGUUAUAGCGUUCGAGAAAGGAUGCAA”, the “apparent Kd” value was 20.1 nM under setting [3] and 87.9 nM under setting [4].

On to “AUGAGUAAAGCAGGAUAUCUAUUGUCUCAGUAACAUGAGGAUCACCCAUGUAGAGAAGGGCUAAGUCUUACUCUUCGGAGAUGA”, for which the “apparent Kd” value worked out at 12.3 nM under setting [3] and 13.4 nM under setting [4].

Turning to “UUGGUUGUCGUAGGAUAUGUAGGAUAUUCCUACAUGAGGAUCACCCAUGUUCGCAUGGAAGAAGGACGGAAGGACGAUGACCAA”, the “apparent Kd” value worked out at 233 nM under setting [1] and 153 nM under setting [2].

As to “CUUGUUUAUGUGAGGAUAUACUGUUAGUAAUGUUUGUAGAAGGUACAUGAGGAUCACCCAUGUUUAUUUAUAUU”, the “apparent Kd” value turned out to be 19.2 nM under setting [3] and 18 nM under setting [4].

With “GGUUGACAAAGUCAACCUUAACGAACAUGAGGAUCACCCAUGUAGGAUAUGCUACUCAAAGAGUAGCAGAAGGACAUGUGUCUU”, the “apparent Kd” value is, setting by setting: under setting [3], 30 nM; under setting [4], 169 nM.

The term apparent Kd denotes the concentration giving half-maximal binding under the conditions of the assay.
